Series [1] deals with Staphylococcus aureus. The experiment in a line: Antimicrobial activity against methicillin-resistant Staphylococcus aureus RCMB 2658 clinical isolate after 20 hrs by broth microdilution method. It counts as functional. Conditions: RCMB 2658, 20 h. Put shortly:
(§1)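 CLSI broth microdilution in cation-adjusted Mueller Hinton broth. Compounds were serially diluted in triplicate and plates held at 37 °C for 20 h. MIC was taken by eye as the lowest concentration with no visible growth, and the average of the triplicate determinations is reported.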
(In general: Broth dilution looks for growth in wells or tubes with falling amounts of substance.)

A short description of series [2]: Aqueous solubility of the compound in PBS after 2 hrs by turbidity assay. It counts as physicochemical. The gist of the method: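 Serial dilutions were made […] and diluted 100-fold into PBS. After 2 h, turbidity was read at 540 nm with pre-addition background subtracted. Turbidity was taken as absorbance > blank mean + 3 SD. Solubility limit is the highest concentration with no turbidity.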

Series [3] can be described thus: Apparent permeability across apical to basolateral side in human Caco2 cells at pH 6.5 after 2 hrs by LC/MS/MS analysis. It counts as ADME, cell-based. Conditions: Caco-2, pH 6.5. Put shortly: (§2)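 Caco-2 cells were grown and differentiated for 3 weeks, fed every 2 days. Compound was added to the apical or basolateral side and measured on the opposite side after 2 h by LC/MS/MS. Apical buffer was pH 6.5 transport buffer (glucose, 10 mM HEPES, HBSS) with 100 μM Lucifer yellow; basolateral buffer was pH 7.4. Lucifer yellow fluorescence checked monolayer integrity. Papp = (dQ/dt)/C₀A; efflux ratio = Papp(B→A)/Papp(A→B).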
On the technique in general: Passage across Caco-2 layers is used to estimate intestinal permeability.

Series [4] in a line: Efflux ratio of apparent permeability from basolateral to apical side over apical to basolateral side in human Caco2 cells after 2 hrs by LC/MS/MS analysis. It counts as ADME, cell-based. To be noted: Caco-2. The gist of the method: as §2
Series [5] can be described thus: Apparent permeability across basolateral to apical side in human Caco2 cells at pH 7.4 after 2 hrs by LC/MS/MS analysis. To be noted: Caco-2, pH 7.4.
Series [6] concerns Staphylococcus aureus. The experiment in a line: Bactericidal activity against methicillin-resistant Staphylococcus aureus USA200 NRS383 clinical isolate after 20 hrs by broth microdilution method. To be noted: USA200 NRS383, 20 h. It counts as functional.
Series [7] relates to Staphylococcus aureus. The experiment in a line: Bactericidal activity against methicillin-resistant Staphylococcus aureus USA300 assessed as time required to reduce bacterial inoculum to zero colony forming units at 3 times MIC by time kill assay. It counts as functional. Put shortly: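 Samples taken at 2, 4, 6, 8, 10, 12 and 24 h were serially diluted in PBS and plated on trypticase soy agar. Viable CFU/mL were counted after at least 16 h at 37 °C.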

Series [8] concerns Staphylococcus aureus. The experiment in a line: Bactericidal activity against methicillin-resistant Staphylococcus aureus USA400 NRS123 clinical isolate after 20 hrs by broth microdilution method. It counts as functional. To be noted: USA400 NRS123, 20 h.
Series [9] relates to Staphylococcus aureus. The experiment in a line: Bactericidal activity against methicillin-sensitive Staphylococcus aureus NRS72 clinical isolate after 20 hrs by broth microdilution method. Conditions: NRS72, 20 h. It counts as functional.
Series [10] relates to Staphylococcus aureus. The experiment in a line: Antimicrobial activity against vancomycin-resistant Staphylococcus aureus 10 clinical isolate after 20 hrs by broth microdilution method. It counts as functional. To be noted: isolate 10, 20 h. Put shortly:
as §1

The subject of series [11] is Staphylococcus aureus. The experiment in a line: Bactericidal activity against methicillin-resistant Staphylococcus aureus NRS119 clinical isolate after 20 hrs by broth microdilution method. It counts as functional. To be noted: NRS119, 20 h.
Series [12] concerns Enterococcus faecium. The experiment in a line: Bactericidal activity against vancomycin-resistant Enterococcus faecium ATCC 700221 after 20 hrs by broth microdilution method. It counts as functional. Conditions: ATCC 700221, 20 h.
The subject of series [13] is Staphylococcus aureus. The experiment in a line: Bactericidal activity against methicillin-resistant Staphylococcus aureus USA300 NRS384 clinical isolate after 20 hrs by broth microdilution method. It counts as functional. Conditions: USA300 NRS384, 20 h.
In series [14] the test system is Staphylococcus aureus. The experiment in a line: Bactericidal activity against methicillin-resistant Staphylococcus aureus USA100 NRS382 clinical isolate after 20 hrs by broth microdilution method. It counts as functional. Conditions: USA100 NRS382, 20 h.
Series [15] deals with Enterococcus faecium. The experiment in a line: Antimicrobial activity against vancomycin-resistant Enterococcus faecium ATCC 700221 after 20 hrs by broth microdilution method. It counts as functional. Conditions: ATCC 700221, 20 h. Put shortly:
as §1

Series [16] relates to Staphylococcus aureus. The experiment in a line: Bactericidal activity against vancomycin-resistant Staphylococcus aureus 10 clinical isolate after 20 hrs by broth microdilution method. It counts as functional. To be noted: isolate 10, 20 h.
Series [17] has as its system Staphylococcus aureus. The experiment in a line: Antimicrobial activity against methicillin-resistant Staphylococcus aureus USA100 NRS382 clinical isolate after 20 hrs by broth microdilution method. It counts as functional. To be noted: USA100 NRS382, 20 h. Put shortly:
as §1

Series [18] concerns Staphylococcus aureus. The experiment in a line: Antimicrobial activity against methicillin-resistant Staphylococcus aureus NRS119 clinical isolate after 20 hrs by broth microdilution method. It counts as functional. To be noted: NRS119, 20 h. Put shortly: as §1
The subject of series [19] is Staphylococcus aureus. The experiment in a line: Antimicrobial activity against methicillin-resistant Staphylococcus aureus USA300 NRS384 clinical isolate after 20 hrs by broth microdilution method. It counts as functional. Conditions: USA300 NRS384, 20 h. Put shortly:
as §1

The subject of series [20] is Staphylococcus aureus. The experiment in a line: Antimicrobial activity against methicillin-sensitive Staphylococcus aureus NRS72 clinical isolate after 20 hrs by broth microdilution method. It counts as functional. To be noted: NRS72, 20 h. Put shortly:
as §1

For series [21], the system named is Staphylococcus aureus. The experiment in a line: Antimicrobial activity against methicillin-resistant Staphylococcus aureus USA200 NRS383 clinical isolate after 20 hrs by broth microdilution method. It counts as functional. To be noted: USA200 NRS383, 20 h. Put shortly: as §1
Series [22] deals with Staphylococcus aureus. The experiment in a line: Antimicrobial activity against methicillin-resistant Staphylococcus aureus USA400 NRS123 clinical isolate after 20 hrs by broth microdilution method. It counts as functional. Conditions: USA400 NRS123, 20 h. The gist of the method: as §1

≈ marks a conversion by molar mass, not a printed value.

In general, MIC refers to the least concentration at which growth counts as inhibited. High values mean a need for much substance, low ones inhibition by little substance. In turn, `CCCCc1ccc(-c2nc(C)c(-c3ccnc(NC(N)=S)n3)s2)cc1` yielded an MIC in the series on Staphylococcus aureus [1] above 25 µg/mL.

`Cc1nc(-c2ccc(C3=CCC(C)C3)cc2)sc1-c1ccnc(N)n1` (stereo not drawn) yielded an MIC against Staphylococcus aureus [1] of 3.8 µg/mL (≈ 10.9 µM).

`Cc1nc(-c2ccc(C=C3CCCC3)cc2)sc1-c1ccnc(N)n1`: inhibition of growth in the series on Staphylococcus aureus [1] (MIC) required 1.17 µg/mL (≈ 3.36 µM).

A word on the kinetic solubility: it is the concentration staying in solution when a stock, usually in DMSO, is diluted into the medium. For the compound `CCCCc1ccc(-c2nc(C)c(-c3ccnc(NC(=N)N(C)C)n3)s2)cc1`, the solubility (kinetic) at 2 h in series [2] was 53 µM (≈ 20.9 µg/mL). Besides, it took 0.78 µg/mL (≈ 1.98 µM) to inhibit growth against Staphylococcus aureus [1] (MIC).

Compound `CCCCc1ccc(-c2nc(C)c(C(=O)/C=C/N(C)C)s2)cc1` gave an MIC against Staphylococcus aureus [1] above 25 µg/mL.

`CCCCc1ccc(-c2nc(C)c(-c3ccnc(-n4cccn4)n3)s2)cc1` returned an MIC in the series on Staphylococcus aureus [1] above 25 µg/mL.

The term Papp A→B denotes how fast a substance crosses the layer from the apical side. By efflux ratio is commonly meant a quotient of directional permeabilities that is used to spot active efflux. One may read the Papp B→A as how fast a substance crosses the layer from the basolateral side. On to `CCCCc1ccc(-c2nc(C)c(-c3ccnc(N)n3)s2)cc1`, for which the Papp A→B at 2 h in [3] came out at 14.9 ×10⁻⁶ cm/s. The same compound showed a solubility (kinetic) at 2 h in series [2] of 42 µM (≈ 13.6 µg/mL). In series [4], the efflux ratio at 2 h came out at 1.1. The same compound displayed a minimum inhibitory concentration (MIC) in the series on Staphylococcus aureus [1] of 3.12 µg/mL (≈ 9.62 µM). Also, the Papp B→A at 2 h in series [5] amounted to 17 ×10⁻⁶ cm/s.

Compound `Cc1nc(-c2ccc(-c3ccco3)cc2)sc1-c1ccnc(N)n1` registered a solubility (kinetic) at 2 h in series [2] of 14 µM (≈ 4.68 µg/mL). In the series on Staphylococcus aureus [1], this compound had an MIC of 8.7 µg/mL (≈ 26 µM).

On to `Cc1nc(-c2ccc(/C3=C/CCCCCC3)cc2)sc1-c1ccnc(N)n1`, for which, in the series with Staphylococcus aureus [1], 5.6 µg/mL (≈ 14.9 µM) was the least that counted as inhibitory (MIC).

In turn, `Cc1nc(-c2ccc(C3=CCCC3)cc2)sc1-c1ccnc(N)n1` came in with a kinetic solubility at 2 h in series [2] of 35 µM (≈ 11.7 µg/mL). The MIC against Staphylococcus aureus [1] came to 3.12 µg/mL (≈ 9.33 µM).

The compound `Cc1nc(-c2ccc(/C=C/C3CCCC3)cc2)sc1-c1ccnc(N)n1` yielded a minimal inhibitory concentration (MIC) in the series with Staphylococcus aureus [1] of 3.12 µg/mL (≈ 8.61 µM).

Compound `Cc1nc(-c2ccc(-c3ccoc3)cc2)sc1-c1ccnc(N)n1` yielded a solubility (kinetic) at 2 h in [2] of 13 µM (≈ 4.35 µg/mL). Besides, in the series with Staphylococcus aureus [1], it took 7.8 µg/mL (≈ 23.3 µM) to inhibit growth (MIC).

The compound `Cc1nc(-c2ccc(I)cc2)sc1-c1ccnc(N)n1` registered an MIC in the series with Staphylococcus aureus [1] above 25 µg/mL.

A word on the MBC: it is the lowest tested concentration that kills the bacteria rather than only halting them. A low value points to more potent killing. On to `CN[C@@H](CC(C)C)C(=O)N[C@H]1C(=O)N[C@@H](CC(N)=O)C(=O)N[C@H]2C(=O)N[C@H]3C(=O)N[C@H](C(=O)N[C@@H](C(=O)O)c4cc(O)cc(O)c4-c4cc3ccc4O)[C@H](O)c3ccc(c(Cl)c3)Oc3cc2cc(c3O[C@H]2O[C@@H](CO)[C@H](O)[C@@H](O)[C@@H]2O[C@@H]2C[C@@](C)(N)[C@@H](O)[C@@H](C)O2)Oc2ccc(cc2Cl)[C@H]1O`, for which the MBC is 1 µg/mL (≈ 0.69 µM) against Staphylococcus aureus [6]; 1 µg/mL (≈ 0.69 µM) against Staphylococcus aureus [8]; 2 µg/mL (≈ 1.38 µM) against Staphylococcus aureus [9]; 1 µg/mL (≈ 0.69 µM) with Staphylococcus aureus [11]; above 64 µg/mL in the series with Enterococcus faecium [12]; 1 µg/mL (≈ 0.69 µM) in the series on Staphylococcus aureus [13]. The minimum bactericidal concentration (MBC) against Staphylococcus aureus [14] is 1 µg/mL (≈ 0.69 µM); against Staphylococcus aureus [16], above 64 µg/mL. Also, in the series with Staphylococcus aureus [7], the Time was found to be 24 h. For the same compound, the minimal inhibitory concentration (MIC) in the series on Staphylococcus aureus [10] and against Enterococcus faecium [15] was above 64 µg/mL throughout.

Take `CC(=O)NC[C@H]1CN(c2ccc(N3CCOCC3)c(F)c2)C(=O)O1` [LINEZOLID]: the minimal inhibitory concentration (MIC) is 1 µg/mL (≈ 2.96 µM) against Staphylococcus aureus [17]; 32 µg/mL (≈ 94.9 µM) against Staphylococcus aureus [18]; 1 µg/mL (≈ 2.96 µM) in the series on Staphylococcus aureus [19]; 1 µg/mL (≈ 2.96 µM) against Staphylococcus aureus [20]; 1 µg/mL (≈ 2.96 µM) in the series on Staphylococcus aureus [21]; 1 µg/mL (≈ 2.96 µM) against Staphylococcus aureus [10]. The MIC in the series on Staphylococcus aureus [22] and against Enterococcus faecium [15] was 1 µg/mL (≈ 2.96 µM) throughout. Further, the MBC with Staphylococcus aureus [6] was 32 µg/mL (≈ 94.9 µM); in the series on Staphylococcus aureus [8] it was 16 µg/mL (≈ 47.4 µM); against Staphylococcus aureus [9], 2 µg/mL (≈ 5.93 µM); in the series on Staphylococcus aureus [11], above 64 µg/mL; against Enterococcus faecium [12], 32 µg/mL (≈ 94.9 µM); with Staphylococcus aureus [13], 4 µg/mL (≈ 11.9 µM). For the same compound, the figures for the minimal bactericidal concentration (MBC) in the series with Staphylococcus aureus [14] and with Staphylococcus aureus [16] were 8 µg/mL (≈ 23.7 µM) and 2 µg/mL (≈ 5.93 µM), respectively.

Values taken from ChEMBL document CHEMBL3826892, “Second-Generation Phenylthiazole Antibiotics with Enhanced Pharmacokinetic Properties” (J Med Chem, 2016).
